Results reported in ChEMBL document CHEMBL4823318, “Kinetic and structural investigations of novel inhibitors of human epithelial 15-lipoxygenase-2” (Bioorg Med Chem, 2021).

How the values were obtained:
[1] = molecular target: T1, Polyunsaturated fatty acid lipoxygenase ALOX15B (Homo sapiens) (UniProt O15296); experiment: Competitive inhibition of human 15-LOX-2 assessed as equilibrium dissociation constant from catalytic site by measuring 15-HpETE by Dixon plots and Dixon replots analysis
T1 sequence (whole entry): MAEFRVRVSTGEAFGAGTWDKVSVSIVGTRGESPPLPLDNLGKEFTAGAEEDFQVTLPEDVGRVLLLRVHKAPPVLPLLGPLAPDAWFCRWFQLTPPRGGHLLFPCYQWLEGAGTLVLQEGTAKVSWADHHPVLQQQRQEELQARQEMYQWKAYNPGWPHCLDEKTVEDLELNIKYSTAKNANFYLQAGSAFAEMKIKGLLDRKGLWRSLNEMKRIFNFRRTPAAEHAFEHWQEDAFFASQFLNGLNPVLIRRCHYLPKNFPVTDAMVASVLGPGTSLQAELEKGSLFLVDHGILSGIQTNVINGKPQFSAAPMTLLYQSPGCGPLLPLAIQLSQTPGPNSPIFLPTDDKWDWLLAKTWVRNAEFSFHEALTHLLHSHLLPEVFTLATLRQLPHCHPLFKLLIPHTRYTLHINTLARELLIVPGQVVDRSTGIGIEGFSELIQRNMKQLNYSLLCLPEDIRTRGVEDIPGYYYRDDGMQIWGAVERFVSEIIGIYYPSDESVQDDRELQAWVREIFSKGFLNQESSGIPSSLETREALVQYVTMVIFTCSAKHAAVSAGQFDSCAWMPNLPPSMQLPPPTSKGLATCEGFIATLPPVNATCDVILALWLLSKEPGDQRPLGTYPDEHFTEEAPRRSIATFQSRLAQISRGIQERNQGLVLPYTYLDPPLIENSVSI
Summary of the method: (§1)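 Steady-state kinetics with h15-LOX-2 at 23 °C in stirred 25 mM HEPES pH 7.5, 0.01% Triton X-100, with 0.7–20 μM AA, reaction started by adding enzyme. Initial rates at varied inhibitor levels were fit to Henri-Michaelis-Menten for Vmax and Km. Slopes from Dixon plots (1/v vs [I]) were replotted against 1/[S]. Kic = (Km/Vmax)/replot slope; Kiu = (1/Vmax)/replot y-intercept.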

[2] = molecular target: T2, Polyunsaturated fatty acid lipoxygenase ALOX8 (Mus musculus, UniProt O35936); experiment: Inhibition of mouse 15-LOX2 assessed as enzymatic rate using arachidonic acid as substrate by UV/Vis spectrophotometric analysis
T2 sequence (O35936 whole entry): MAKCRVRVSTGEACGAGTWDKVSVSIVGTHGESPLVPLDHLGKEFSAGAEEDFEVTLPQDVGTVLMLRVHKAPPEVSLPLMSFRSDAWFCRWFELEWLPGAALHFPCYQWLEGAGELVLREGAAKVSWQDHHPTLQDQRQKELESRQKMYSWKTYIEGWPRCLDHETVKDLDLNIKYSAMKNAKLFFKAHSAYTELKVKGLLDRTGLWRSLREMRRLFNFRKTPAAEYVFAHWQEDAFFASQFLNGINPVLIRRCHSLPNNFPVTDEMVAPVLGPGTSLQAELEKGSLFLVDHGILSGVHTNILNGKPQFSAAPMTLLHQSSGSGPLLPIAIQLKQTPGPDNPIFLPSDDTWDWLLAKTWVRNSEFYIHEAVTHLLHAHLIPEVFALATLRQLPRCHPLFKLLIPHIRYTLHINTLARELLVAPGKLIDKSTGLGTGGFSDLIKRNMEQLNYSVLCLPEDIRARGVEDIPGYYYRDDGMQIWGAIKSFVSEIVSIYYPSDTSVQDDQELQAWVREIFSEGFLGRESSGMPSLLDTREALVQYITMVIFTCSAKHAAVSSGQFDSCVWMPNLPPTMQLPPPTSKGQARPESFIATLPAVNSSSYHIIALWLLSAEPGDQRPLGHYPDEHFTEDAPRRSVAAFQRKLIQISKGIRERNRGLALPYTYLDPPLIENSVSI

[3] = organism: Homo sapiens; experiment: Selectivity ratio of IC50 for inhibition of human 15-LOX-1 to IC50 for inhibition of human 15-LOX-2
Summary of the method: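 h15-LOX-1 (~60 nM total protein) was run at 23 °C, stirred, in 25 mM HEPES pH 7.5, 0.01% Triton X-100 and 10 μM AA. Diene product was read at 234 nm. Inhibition at 25 μM inhibitor was taken against the DMSO rate, in duplicate.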

[4] = organism: Homo sapiens; experiment: Selectivity ratio of IC50 for inhibition of human 12-LOX to IC50 for inhibition of human 15-LOX-2
Summary of the method: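 Conjugated diene formation was followed at 234 nm. Rates were compared with the DMSO control at a single 25 μM inhibitor concentration, in duplicate.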

[5] = tested on: HEK-293T; experiment: Cytotoxicity against human HEK293T cells expressing human 15-LOX-2 at 10 uM measured after 1 hr by cell survival assay; type: cell-based
Summary of the method: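 HEK293T cells stably overexpressing h15-LOX-2 were kept in MEM with 10% FBS, 2 mM glutamine, penicillin/streptomycin and 640 ug/ml G418. Cells were exposed to 0.2% DMSO, 10 μM or 20 μM inhibitor for 1 h. Medium was then replaced and cells were checked daily for death.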

[6] = organism: Homo sapiens; experiment: Selectivity ratio of IC50 for inhibition of human 5-LOX to IC50 for inhibition of human 15-LOX-2
[7] = organism: Homo sapiens; experiment: Selectivity ratio of IC50 for inhibition of human COX2 to IC50 for inhibition of human 15-LOX-2
Summary of the method: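 Ovine COX-1 or human recombinant COX-2 (~3 μg) was used in 0.1 M Tris-HCl pH 8.0 with 5 mM EDTA, 2 mM phenol and 1 μM hemin at 37 °C. Inhibitor was preincubated with enzyme for 5 min, then ~100 μM AA was added. O2 consumption was recorded with an oxygen electrode, and rates were compared to the DMSO control, in duplicate.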

[8] = organism: Homo sapiens; experiment: Selectivity ratio of IC50 for inhibition of ovine COX1 to IC50 for inhibition of human 15-LOX-2
[9] = molecular target: Prostaglandin G/H synthase 1 (Ovis aries) (UniProt P05979); experiment: Inhibition of ovine COX-1 assessed as enzymatic rate using arachidonic acid as substrate by oxygen electrode measurement of oxygen consumption
[10] = molecular target: T1, Polyunsaturated fatty acid lipoxygenase ALOX15B (Homo sapiens); experiment: Uncompetitive inhibition of human 15-LOX-2 assessed as equilibrium dissociation constant from secondary site by measuring 15-HpETE by Dixon plots and Dixon replots analysis; summary of the method: as §1

For `FC(F)(F)c1ccc(CSc2nccn2-c2ccccc2)cc1`, the Kic [1] was 0.7 µM, the IC50 [2] was greater than 50 µM and the Ratio IC50 [3] was greater than 50. The Ratio IC50 [4] was greater than 50, the Activity [5] was “Non-Toxic” and the Ratio IC50 [6] was greater than 50. For the same compound, the Ratio IC50 [7] was greater than 50, the Ratio IC50 [8] was greater than 50 and the IC50 [9] was greater than 100 µM.

`CCc1ccc(CSc2nccn2-c2ccccc2)cc1` gave a Kic [1] of 0.9 µM, a Kiuc [10] of 3.4 µM and an IC50 [2] greater than 50 µM. For the same compound, the Ratio IC50 [3] was greater than 50, the Ratio IC50 [4] was greater than 50 and the Activity [5] was “Non-Toxic”. It also gave a Ratio IC50 [6] greater than 50, a Ratio IC50 [7] greater than 50 and a Ratio IC50 [8] greater than 50. It also gave an IC50 [9] greater than 100 µM.

`Cc1ccc(CSc2ncn(-c3ccccc3)n2)cc1` was tested, and the Activity [5] was “Non-Toxic”.

In the case of `Brc1ccc(CSc2nccn2-c2ccccc2)cc1`, the IC50 [2] is reported as greater than 50 µM, the Activity [5] is reported as “Non-Toxic” and the IC50 [9] is reported as greater than 100 µM.
